What is called Km is the substrate concentration at which the rate is half of its maximum. By Vmax is commonly meant the rate approached at saturating substrate.

Where “and” joins values, the source holds several entries; their conditions need not be identical. Equal values may be shown once. Where a SMILES comes first, the peptide text is derived from it. [ ]: non-standard residue; d: D form. The star is where a group is joined. X1 = O=[N+]([O-])c1cc([N+](=O)[O-])cc(*)c1; Farnesyl = CC(C)=CCC/C(C)=C/CC/C(C)=C/C*; 2Abz = Nc1ccccc1C(=O)O

What all share (format): cell membranes
Data set [1] deals with T1, CAAX prenyl protease 2 (Saccharomyces cerevisiae S288c) (UniProt Q03530).
T1 sequence (whole entry): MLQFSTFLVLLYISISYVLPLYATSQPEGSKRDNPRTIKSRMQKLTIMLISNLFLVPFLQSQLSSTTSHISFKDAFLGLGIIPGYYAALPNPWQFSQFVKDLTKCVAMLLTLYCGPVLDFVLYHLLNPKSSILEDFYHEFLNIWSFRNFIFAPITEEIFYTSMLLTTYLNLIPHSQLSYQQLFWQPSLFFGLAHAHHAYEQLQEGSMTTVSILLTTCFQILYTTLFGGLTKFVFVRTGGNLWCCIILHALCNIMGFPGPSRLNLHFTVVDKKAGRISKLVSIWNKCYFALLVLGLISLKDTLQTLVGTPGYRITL
Briefly: Binding affinity to Rce1p in yeast membranes assessed as reduction in binding affinity at 0.75 uM after 30 mins by Western blotting in presence of 100 uM of (3S,6S,9S,12S,15S,18R,21S,24S,27S)-3,9,15-tris(4-aminobutyl)-24-sec-butyl-21-(4-(3,5-dinitrophenylamino)butyl)-12-((S)-1-hydroxyethyl)-6-(hydroxymethyl)-22-imino-27-(2-(methylthio)ethyl)-1,4,7,10,13,16,19,25-octaoxo-1-phenyl-18-(((2E,6E)-3,7,11-trimethyldodeca-2,6,10-trienylthio)methyl)-2,5,8,11,14,17,20,23,26-nonaazaoctacosan-28-oic acid. Further details: scale not given: the % may be the effect or the level left. The gist of the method: (§1)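 Competition photolabelling: Rce1p-containing yeast membranes (0.25 μg/μL) with biotinylated benzophenone probe (0.75 μM) in 100 mM Hepes, 5 mM MgCl2, pH 7.5. Farnesylated competitor peptide added at 50 or 100 μM. UV photolysis 30 min at 4 °C, then streptavidin pull-down and anti-HA Western blot. Band intensities quantified by densitometry relative to the no-competitor reaction.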
(In general: A western blot detects proteins with antibodies after separation by electrophoresis.)

Data set [2] has as its target T1, CAAX prenyl protease 2 (Saccharomyces cerevisiae S288c). Kind of data set: Binding affinity to Rce1p in yeast membranes assessed as reduction in binding affinity at 0.75 uM after 30 mins by Western blotting in presence of 50 uM of (3S,6S,9S,12S,15S,18R,21S,24S,27S)-3,9,15-tris(4-aminobutyl)-24-sec-butyl-21-(4-(3,5-dinitrophenylamino)butyl)-12-((S)-1-hydroxyethyl)-6-(hydroxymethyl)-22-imino-27-(2-(methylthio)ethyl)-1,4,7,10,13,16,19,25-octaoxo-1-phenyl-18-(((2E,6E)-3,7,11-trimethyldodeca-2,6,10-trienylthio)methyl)-2,5,8,11,14,17,20,23,26-nonaazaoctacosan-28-oic acid. Further details: scale not given: the % may be the effect or the level left. Put shortly: as §1

Substrate in data set [3]: CC[C@H](C)[C@H](NC(=O)[C@H](CCCCNc1cc([N+](=O)[O-])cc([N+](=O)[O-])c1)NC(=O)[C@H](CSC/C=C(\C)COCc1cccc(C(=O)c2ccccc2)c1)NC(=O)[C@H](CCCCN)NC(=O)[C@@H](NC(=O)[C@H](CCCCN)NC(=O)[C@H](CO)NC(=O)[C@H](CCCCN)NC(=O)c1ccccc1N)[C@@H](C)O)C(=O)N[C@@H](CCSC)C(=O)O
Briefly: (§2) Activity of Rce1p in yeast membranes assessed as enzyme-mediated Ca1a2X proteolysis measured every 30 to 60 seconds for 1 hr by spectrofluorimetric assay. The conditions noted are these: Saccharomyces cerevisiae.

Substrate in data set [4]: CC[C@H](C)[C@H](NC(=O)[C@H](CCCCNc1cc([N+](=O)[O-])cc([N+](=O)[O-])c1)NC(=O)[C@H](CSC/C=C(\C)CC/C=C(\C)CCC=C(C)C)NC(=O)[C@H](CCCCN)NC(=O)[C@@H](NC(=O)[C@H](CCCCN)NC(=O)[C@H](CO)NC(=O)[C@H](CCCCN)NC(=O)c1ccccc1N)[C@@H](C)O)C(=O)N[C@@H](CCSC)C(=O)O
The data set is described as §2. The conditions noted are these: Saccharomyces cerevisiae.

Substrate in data set [5]: CC[C@H](C)[C@H](NC(=O)[C@H](CCCCNc1cc([N+](=O)[O-])cc([N+](=O)[O-])c1)NC(=O)[C@H](CSC/C=C(\C)COCc1cccc(C(=O)c2ccccc2)c1)NC(=O)[C@H](CCCCN)NC(=O)[C@@H](NC(=O)[C@H](CCCCN)NC(=O)[C@H](CO)NC(=O)[C@H](CCCCN)NC(=O)c1ccccc1N)[C@@H](C)O)C(=O)N[C@@H](CCSC)C(=O)O
Briefly: Activity of Rce1p in yeast membranes assessed as enzyme-mediated Ca1a2X proteolysis per mg of protein measured every 30 to 60 seconds for 1 hr by spectrofluorimetric assay. Conditions: Saccharomyces cerevisiae.

For the molecule `CC[C@H](C)[C@H](NC(=O)[C@H](CCCCNc1cc([N+](=O)[O-])cc([N+](=O)[O-])c1)NC(=O)[C@H](CSC/C=C(\C)CC/C=C(\C)CCC=C(C)C)NC(=O)[C@H](CCCCN)NC(=O)[C@@H](NC(=O)[C@H](CCCCN)NC(=O)[C@H](CO)NC(=O)[C@H](CCCCN)NC(=O)c1ccccc1N)[C@@H](C)O)C(=O)N[C@@H](CCSC)C(=O)O` (H-[2Abz]KSKTKC(Farnesyl)K(X1)IM-OH), the Activity in data set [1] stood at 31%; in data set [2], 60%.

B1: CAAX prenyl protease 2 (Saccharomyces cerevisiae S288c), Q03530 (protein)
chain: MLQFSTFLVLLYISISYVLPLYATSQPEGSKRDNPRTIKSRMQKLTIMLISNLFLVPFLQSQLSSTTSHISFKDAFLGLGIIPGYYAALPNPWQFSQFVKDLTKCVAMLLTLYCGPVLDFVLYHLLNPKSSILEDFYHEFLNIWSFRNFIFAPITEEIFYTSMLLTTYLNLIPHSQLSYQQLFWQPSLFFGLAHAHHAYEQLQEGSMTTVSILLTTCFQILYTTLFGGLTKFVFVRTGGNLWCCIILHALCNIMGFPGPSRLNLHFTVVDKKAGRISKLVSIWNKCYFALLVLGLISLKDTLQTLVGTPGYRITL
Regarding B1, the Km in data set [3] is 1.9 µM; in data set [4], 6.4 µM and 4 µM. Further, the Vmax in data set [5] was 0.093 nmol/min/mg.

The values are drawn from ChEMBL document CHEMBL1250459, “Photoaffinity labeling of Ras converting enzyme 1 (Rce1p) using a benzophenone-containing peptide substrate” (Bioorg Med Chem, 2010).
